Experimental findings from the RNAGym collection of RNA variant scans (doi:10.1126/science.aae0568) are described below.

Sequences and labels used below:
B1: tRNA (parent)
chain: GUUCCGUUGGCGUAAUGGUAACGCGUCUCCCUCCUAAGGAGAAGACUGCGGGUUCGAGUCCCGUACGGAACG

Fewer inactive variants are shown than the library holds. A value given as a limit tells only on which side of the number the result lay.

The variants in the data set derive from B1. Description: yeast fitness relative to wild type (ratio to wild type); higher = fitter; tRNA-Arg(CCU), competitive growth, 37 C, YPD. A digest of the protocol: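 Changes in genotype frequencies gave Darwinian fitness relative to wild type. Frequencies were read by 100-nucleotide paired-end sequencing of gene amplicons before and after pooled Saccharomyces cerevisiae strains, carrying tRNA-Arg(CCU) gene variants at the native locus, were competed in YPD at 37°C for 24 hours in six replicates. A genotype was kept only with ≥ 100 starting reads, and estimates < 0.5 were set to 0.5.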
As to A20C C31A A70U, the yeast fitness is at most 0.5.

Take A20C U53G C66U: the yeast fitness came out at 0.696.

Regarding A20C C33A A65U, the yeast fitness was at most 0.5. With A20C A42C C60A, the yeast fitness is at most 0.5. The same measure for A20G A21C G39C C62G: at most 0.5; for A20G A57G C61U C62U A69G: at most 0.5. As to A20C A37C A43G U54A, the yeast fitness was at most 0.5. The same measure for A20G A43C C61U A70C: at most 0.5; for A20G A21C G39C G48C C62G: at most 0.5; for A20C C29U C49G G58A: at most 0.5. A20G A37G: the yeast fitness stood at 0.718. Consider A20C G23C C27A, for which the yeast fitness came to 0.574. The same measure for A20C A43U G48C: 0.615; for A20G A65U A69U: 0.857. The same measure for A20G A65U A69C: at most 0.5; for A20C C34U G52A C62U: at most 0.5. The same measure for A20C C34A: 0.674; for A20C G25A: 1.06. For the variant A20C G25C, the yeast fitness is 0.783. The same measure for A20C C24U C34G: 0.506. The same measure for A20C C29G C31U A57U: at most 0.5; for A20C C22G C29A C30G: 0.616.

As to A20C U28G U47C G68C, the yeast fitness is at most 0.5.

Take A20C G38C G63A A70C: the yeast fitness was at most 0.5. The same measure for A20C A43C A57C: at most 0.5; for A20C U28C C30A G44C A45G C55A: at most 0.5. A20C C46A C61U C66U: the yeast fitness is at most 0.5.

Consider A20C C55G A65G, for which the yeast fitness was found to be 0.53. The same measure for A20C C34G A43C C62U G68C: at most 0.5; for A20C C46U: 1.13; for A20C U32A U64A A65U: 0.558. A20C G25A C31G C33U C34U G41C A57G: the yeast fitness was at most 0.5. The same measure for A20G A65U: 0.901; for A20G A65C: 1.06.

Consider A20C U28C A36C, for which the yeast fitness is at most 0.5. The same measure for A20G A21G G38C G50C: at most 0.5. The same measure for A20C U64A: 0.7.

Regarding A20C U64C, the yeast fitness turned out to be 0.984. In the case of A20C A37C G63A, the yeast fitness was at most 0.5. The same measure for A20C C24A C29G C34G G56A A65G A69C: 0.856; for A20C C22U U26C C46G C49U A69C: at most 0.5. The same measure for A20C C27A G52C: 0.595. As to A20C C34G G68C, the yeast fitness is at most 0.5. On to A20C C24U C66U, for which the yeast fitness is at most 0.5. Take A20C C31A G39C C49U: the yeast fitness was at most 0.5.

On to A20C C22G C33A A42C C61U, for which the yeast fitness is at most 0.5.

Consider A20C C30G U35C C60A, for which the yeast fitness was at most 0.5. Turning to A20G A21C C49U, the yeast fitness amounted to 0.548. The same measure for A20C C31G U47C G58C: at most 0.5; for A20C C31U A42U: 0.643. The same measure for A20G A36U A42G G58A: at most 0.5; for A20C A40U: 0.855.

On to A20C A40C, for which the yeast fitness was 0.788. As for A20C U28C, the yeast fitness stood at 0.929. Consider A20C C29U U32A A70U, for which the yeast fitness was at most 0.5. The same measure for A20C G25C U35A A45U: at most 0.5; for A20C C24U A43C: at most 0.5.

A20C A40U C60G A65C: the yeast fitness is at most 0.5.

With A20C U26C C27U G67A, the yeast fitness was at most 0.5. The same measure for A20C A42C: 0.603.

On to A20C G56A A70G, for which the yeast fitness was 0.611.

A20C G56A A70U: the yeast fitness was found to be 0.91. The same measure for A20G A40U U64A: at most 0.5; for A20C C22U C34U U35G U47C A65C: at most 0.5; for A20C C29U C31G U32A C33A U53C: at most 0.5.

Turning to A20C C33A A40C, the yeast fitness stood at 0.7. As to A20C U26A C34G C46G, the yeast fitness turned out to be 0.595. Take A20C G39A U54A: the yeast fitness was determined as 0.599. As for A20C U32C, the yeast fitness worked out at 0.985. The same measure for A20C U32A: 0.719; for A20G A21C A43U G50A G52U A69C: at most 0.5; for A20C A36G C55U: 0.556. The same measure for A20G A36G A65G: 0.846; for A20G A40C C60G: at most 0.5; for A20C A45U A65G: 0.58.

In the case of A20G A57U A65U G68C, the yeast fitness is at most 0.5.

As to A20C A37G C49G U53A C60U, the yeast fitness is 0.527. On to A20C C22U C29G G41C C49G U53A C66U, for which the yeast fitness is at most 0.5. The same measure for A20C G67C A70U: 0.761; for A20C C27U A36G A65G G67A: 0.542; for A20C G23A A43G C55G C60A: at most 0.5. Regarding A20C G23A, the yeast fitness is 0.788. The same measure for A20C G48C: 0.889.

In the case of A20C C29U A37G, the yeast fitness came out at 0.753.

For the variant A20C C24G G56A C62A, the yeast fitness was at most 0.5. For A20C U59A, the yeast fitness was determined as 0.697. On to A20G A40C A69G, for which the yeast fitness worked out at 0.625. As to A20C G23A A70U, the yeast fitness is 0.551. The same measure for A20C G23A C55G: 0.593; for A20G A45U G48A C55A: at most 0.5. As for A20C C31G G58C, the yeast fitness turned out to be 0.92. In the case of A20C A69C, the yeast fitness came to 1.13. The same measure for A20C A69G: 1.01. The same measure for A20C C27A C30A C31U G52A: at most 0.5; for A20C C62G: 0.618. The same measure for A20C C62U: 0.923; for A20C C62A: 0.831; for A20C C29G A57U: at most 0.5.

As for A20C G39C A70U, the yeast fitness is 0.521.

A20C G38A C55A C66U: the yeast fitness was at most 0.5. As to A20C C29A G51C, the yeast fitness is at most 0.5. In the case of A20C C49G C62U, the yeast fitness is at most 0.5. The same measure for A20G A42U: 0.982.

For A20C G25C G38C G56C G63C U64C, the yeast fitness is 0.524. As for A20C A65C C66U, the yeast fitness came to 0.619. The same measure for A20C G50A G68A: at most 0.5; for A20C C33U G38C: at most 0.5. Consider A20C C49U A70G, for which the yeast fitness worked out at 0.748.

As to A20C G67A, the yeast fitness amounted to 0.873. The same measure for A20C G67C: 0.654; for A20G A43U A45C G67C: at most 0.5; for A20C G48C C66U: 0.73. The same measure for A20C C31U A40G G52C G67C: at most 0.5; for A20C C29U A37G A69U: 0.526. The same measure for A20G A36U C61U: 0.571. In the case of A20C C24G C29G A65G, the yeast fitness was at most 0.5.

As for A20C C22G C34G G44A A65U, the yeast fitness worked out at 0.569. The same measure for A20G A40G C49U G58A: at most 0.5; for A20C C55U A70C: 0.612; for A20C C29U C34A C46A G50A A57U G58A C66U: at most 0.5.

In the case of A20C C31U A40G G52C C62A A65G, the yeast fitness is at most 0.5. The same measure for A20C C34U A40G A57C G67C: at most 0.5. The same measure for A20C G52C U54A: at most 0.5. For the variant A20G A36U G63C U64C, the yeast fitness was found to be 0.666. The same measure for A20C G39C C61U: at most 0.5; for A20C C22U: 0.729; for A20C C33U G41A: at most 0.5.

As for A20G A37U G48C, the yeast fitness worked out at 0.603. The same measure for A20C U28A C31G C55A G68C: at most 0.5; for A20C C22U A43U A69C: at most 0.5; for A20G A37U C46A: at most 0.5. The same measure for A20C U28G U47C C66U: at most 0.5; for A20G A40G A42G C55U: at most 0.5; for A20C A43U: 0.829. Take A20C A43G: the yeast fitness was determined as 1.01. For A20C C30A A57U, the yeast fitness was at most 0.5. The same measure for A20G A37G G44A: 0.658; for A20G A69C: 0.916. The same measure for A20C C24A A36C G48C: at most 0.5; for A20C A37G G56C C66U: at most 0.5.

Take A20C C30U C66U: the yeast fitness was at most 0.5. The same measure for A20C A40U G48A C61A G68A: at most 0.5; for A20G A36U A57C: at most 0.5; for A20C C29G: 0.609. Take A20G A42C C66U: the yeast fitness worked out at 0.625. The same measure for A20C A57C: 0.601; for A20C A57U: 0.81; for A20C A57G: 0.757. On to A20C C22U C34U U35G, for which the yeast fitness is at most 0.5.

For the variant A20G A45U, the yeast fitness amounted to 1.04.

Take A20G A45C: the yeast fitness amounted to 0.866. Regarding A20G A45G, the yeast fitness turned out to be 0.992.

Consider A20C A36G U47C, for which the yeast fitness was 0.658. The same measure for A20G A21C C30A G41C C66U: 0.526. The same measure for A20C C34A G50C C61U: at most 0.5; for A20C G23A C30A A40U: at most 0.5; for A20C C24U C55U: at most 0.5. The same measure for A20C C24U C55G: 0.643; for A20C C24U A40G A42U G50A G51C A70C: at most 0.5.

With A20C U26C, the yeast fitness is 0.883.

Turning to A20C A37C A43G, the yeast fitness was determined as 0.57. As for A20C A45C G63C G67A, the yeast fitness was at most 0.5.

As for A20C G51C, the yeast fitness is 0.541.

Turning to A20C G51A, the yeast fitness was 0.815.

Regarding A20C C24G C27U C31G A65C, the yeast fitness was at most 0.5. The same measure for A20G A45U G67C: 0.613; for A20C G48C G67A: 0.638.
